According to paper PMC6069912 (ESMO Open, 2018):
*1 amine or outer side, *2 acyl side, *3 side chain or, on linkers, in order; H or OH if unused. Where a SMILES comes first, the peptide text is derived from it. Side-chain parts run from the residue outwards. [ ]: non-standard residue; d: D form. The star is where a group is joined. Ethylenediamine = C(CN[*:2])N[*:1]; Hyp = O=C(O)[C@@H]1C[C@@H](O)CN1; Phg = N[C@H](C(=O)O)c1ccccc1; CO = O=C([*:1])[*:2]; Bn = c1ccc(C*)cc1

Columns and labels:
Type in all cases: in vivo, human
[1] = system: patient with BRAF-WT and NRAS-WT stage IVc cutaneous melanoma; assay: Individual patient response summary: ascites and weight; conditions: patient number 4, after readministration of pasireotide
[2] = system: patients with BRAF-WT and NRAS-WT metastatic melanoma; assay: Phase I safety: adverse events
How it was run: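 Open-label intrapatient escalation of the test compound SC at 300, 600, 900 and 1200 µg tid over an 8-week dose-escalation phase. At each visit, monitoring covered laboratory tests, ECG, vital signs, physical examination and gall bladder ultrasound, with AEs recorded in the eCRF. AEs of any relationship were tabulated by preferred term and by the dose level at which they started. Safety set: ≥1 dose plus ≥1 post-baseline safety assessment.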

[3] = system: BRAF-WT and NRAS-WT metastatic melanoma; assay: Antitumour activity: tumour response by RECIST 1.0; conditions: n=10, two patients, 95% CI 2.5 to 55.6; by CT or MRI and 18-FDG-PET
How it was run: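 Patients with measurable RECIST 1.0 disease and ≥1 lesion suitable for 18-FDG-PET SUV measurement received the test compound SC at 300, 600, 900 and 1200 µg tid by intrapatient escalation for ≤8 weeks, optionally followed by 80 mg long-acting IM every 28 days. Investigators assessed response by RECIST 1.0 on CT/MRI on days 57, 113 and 169 and at end of treatment, and by adapted EORTC criteria on 18-FDG-PET on days 29 and 57. Efficacy set: ≥1 dose; 95% CI.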

[4] = Pharmacokinetics of pasireotide SC in patients, non-compartmental analysis
How it was run: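 Patients received the test compound SC at 300–1200 µg tid during the dose-escalation phase. […] was sampled on days 1 and 8 of each of the four dose-escalation cycles and monthly during follow-up. Non-compartmental analysis gave Cmax and Cmin on days 1 and 8 of each cycle, and AUC0–2h at steady state.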

Ki-67 = Ki-67 staining of tumour samples before and during pasireotide; conditions: assessed before and during treatment in four patients
[5] = system: IGF-1, IGF-2, IGFBP2, IGFBP3, S100B, MIA; assay: Serum secretion and melanoma response biomarkers over time; conditions: patients
How it was run: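 Serum S100B, MIA, IGF-1, IGF-2, IGFBP2 and IGFBP3 were followed over time in patients receiving the test compound SC tid (300–1200 µg escalation, optionally followed by 80 mg long-acting IM every 28 days). Results were summarised descriptively.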

[6] = dose-escalation phase, AEs started at 300 µg tid SC, safety set n=10
[7] = dose-escalation phase, AEs started at 600 µg tid SC, safety set n=10
[8] = dose-escalation phase, AEs started at 900 µg tid SC, safety set n=10
[9] = dose-escalation phase, AEs started at 1200 µg tid SC, safety set n=10
[10] = dose-escalation phase, all patients (all dose levels), safety set n=10
[11] = overall (dose-escalation phase+follow-up phase), all patients, safety set n=10

NCCCC[C@@H]1NC(=O)[C@@H](Cc2c[nH]c3ccccc23)NC(=O)[C@H](c2ccccc2)NC(=O)[C@@H]2C[C@@H](OC(=O)NCCN)CN2C(=O)[C@H](Cc2ccccc2)NC(=O)[C@H](Cc2ccc(OCc3ccccc3)cc2)NC1=O [pasireotide] (cyclo([Hyp]([CO-Ethylenediamine])[Phg][dW]KY(Bn)F))
Improvement in ascites [1]: from grade 2 to grade 1
Reduction in weight ([1]; ascites): from 85 kg to 63 kg
Tolerability in patients with BRAF-WT and NRAS-WT melanoma ([2]; authors' overall conclusion): safe and well tolerated
Chills, AE regardless of study drug relationship [2, 6]: 0 n (%)
Diarrhoea, AE regardless of study drug relationship [2, 6]: 4 (40) n (%)
Fatigue, AE regardless of study drug relationship [2, 6]: 2 (20) n (%)
Hyperglycaemia, AE regardless of study drug relationship [2, 6]: 2 (20) n (%)
Hypophosphatemia, AE regardless of study drug relationship [2, 6]: 1 (10) n (%)
Nausea, AE regardless of study drug relationship [2, 6]: 3 (30) n (%)
Tumour pain, AE regardless of study drug relationship [2, 6]: 2 (20) n (%)
Chills, AE regardless of study drug relationship [2, 7]: 1 (10) n (%)
Diarrhoea, AE regardless of study drug relationship [2, 7]: 1 (10) n (%)
Fatigue, AE regardless of study drug relationship [2, 7]: 0 n (%)
Hyperglycaemia, AE regardless of study drug relationship [2, 7]: 0 n (%)
Hypophosphatemia, AE regardless of study drug relationship [2, 7]: 1 (10) n (%)
Nausea, AE regardless of study drug relationship [2, 7]: 2 (20) n (%)
Tumour pain, AE regardless of study drug relationship [2, 7]: 0 n (%)
Chills, AE regardless of study drug relationship [2, 8]: 1 (10) n (%)
Diarrhoea, AE regardless of study drug relationship [2, 8]: 0 n (%)
Fatigue, AE regardless of study drug relationship [2, 8]: 0 n (%)
Hyperglycaemia, AE regardless of study drug relationship [2, 8]: 0 n (%)
Hypophosphatemia, AE regardless of study drug relationship [2, 8]: 1 (10) n (%)
Nausea, AE regardless of study drug relationship [2, 8]: 1 (10) n (%)
Tumour pain, AE regardless of study drug relationship [2, 8]: 0 n (%)
Chills, AE regardless of study drug relationship [2, 9]: 0 n (%)
Diarrhoea, AE regardless of study drug relationship [2, 9]: 0 n (%)
Fatigue, AE regardless of study drug relationship [2, 9]: 0 n (%)
Hyperglycaemia, AE regardless of study drug relationship [2, 9]: 0 n (%)
Hypophosphatemia, AE regardless of study drug relationship [2, 9]: 0 n (%)
Nausea, AE regardless of study drug relationship [2, 9]: 0 n (%)
Tumour pain, AE regardless of study drug relationship [2, 9]: 0 n (%)
Chills, AE regardless of study drug relationship [2, 10]: 2 (20) n (%)
Diarrhoea, AE regardless of study drug relationship [2, 10]: 5 (50) n (%)
Fatigue, AE regardless of study drug relationship [2, 10]: 2 (20) n (%)
Hyperglycaemia, AE regardless of study drug relationship [2, 10]: 2 (20) n (%)
Hypophosphatemia, AE regardless of study drug relationship [2, 10]: 2 (20) n (%)
Nausea, AE regardless of study drug relationship [2, 10]: 5 (50) n (%)
Tumour pain, AE regardless of study drug relationship [2, 10]: 2 (20) n (%)
Incidence of chills (most commonly reported AEs) ([2]; dose-escalation phase, n=10): 20%
Incidence of diarrhoea (most commonly reported AEs) ([2]; dose-escalation phase, n=10): 50%
Incidence of fatigue (most commonly reported AEs) ([2]; dose-escalation phase, n=10): 20%
Incidence of hyperglycaemia (most commonly reported AEs) ([2]; dose-escalation phase, n=10): 20%
Incidence of hypophosphatemia (most commonly reported AEs) ([2]; dose-escalation phase, n=10): 20%
Incidence of nausea (most commonly reported AEs) ([2]; dose-escalation phase, n=10): 50%
Incidence of tumour pain (most commonly reported AEs) ([2]; dose-escalation phase, n=10): 20%
Study drug-related AE: diarrhoea ([2]; dose-escalation phase, n=10): 50%
Study drug-related AE: fatigue ([2]; dose-escalation phase, n=10): 20%
Study drug-related AE: hyperglycaemia ([2]; dose-escalation phase, n=10): 20%
Study drug-related AE: nausea ([2]; dose-escalation phase, n=10): 50%
Chills, AE regardless of study drug relationship [2, 11]: 2 (20) n (%)
Diarrhoea, AE regardless of study drug relationship [2, 11]: 5 (50) n (%)
Fatigue, AE regardless of study drug relationship [2, 11]: 3 (30) n (%)
Hyperglycaemia, AE regardless of study drug relationship [2, 11]: 3 (30) n (%)
Hypophosphatemia, AE regardless of study drug relationship [2, 11]: 3 (30) n (%)
Nausea, AE regardless of study drug relationship [2, 11]: 5 (50) n (%)
Tumour pain, AE regardless of study drug relationship [2, 11]: 2 (20) n (%)
Weight decreased, AE regardless of study drug relationship [2, 11]: 2 (20) n (%)
Incidence of chills (most commonly reported AEs) ([2]; overall safety, n=10): 20%
Incidence of decreased weight (most commonly reported AEs) ([2]; overall safety, n=10): 20%
Incidence of diarrhoea (most commonly reported AEs) ([2]; overall safety, n=10): 50%
Incidence of fatigue (most commonly reported AEs) ([2]; overall safety, n=10): 30%
Incidence of hyperglycaemia (most commonly reported AEs) ([2]; overall safety, n=10): 30%
Incidence of hypophosphatemia (most commonly reported AEs) ([2]; overall safety, n=10): 30%
Incidence of nausea (most commonly reported AEs) ([2]; overall safety, n=10): 50%
Incidence of tumour pain (most commonly reported AEs) ([2]; overall safety, n=10): 20%
Study drug-related AE: diarrhoea ([2]; overall safety, n=10): 50%
Study drug-related AE: fatigue ([2]; overall safety, n=10): 20%
Study drug-related AE: hyperglycaemia ([2]; overall safety, n=10): 30%
Study drug-related AE: hypophosphatemia ([2]; overall safety, n=10): 20%
Study drug-related AE: nausea ([2]; overall safety, n=10): 50%
Study drug-related AE: weight decrease ([2]; overall safety, n=10): 20%
Study drug-related AEs, patients with any ([2]; overall safety, n=10): 80%
Grade 3 or 4 drug-related AEs ([2]; overall safety, diarrhoea and nausea in one patient, hypophosphatemia in one patient, n=10): 20%
Best overall DCR (stable disease or better) [3]: 20%
Accumulation ratio of AUC0–2h ([4]; 300 µg three times a day SC, patients): 147%
AUC0–2h, Cmax and Cmin versus dose ([4]; mean plasma concentration versus time profiles on day 8, 300-1200 µg tid SC): increased with the increasing dose
Tumour samples with decreases in Ki-67 staining following treatment (Ki-67): Three of the four
Serum level of IGF-1 during treatment ([5]; over time): decrease
Serum level of IGF-2 during treatment ([5]; over time): decrease
Serum level of MIA during treatment ([5]; over time): decrease
Serum level of S100B during treatment ([5]; over time): decrease
IGFBP2 serum levels with time ([5]; serum): increase
IGFBP3 levels with time ([5]; serum): decrease
